Experimental data: ChEMBL document CHEMBL1649408, “Synthesis and in vitro antimycobacterial activity of 8-OCH(3) ciprofloxacin methylene and ethylene isatin derivatives” (Eur J Med Chem, 2011)
≈ marks a conversion by molar mass, not a printed value.

Columns and labels:
[1] = system: Mycobacterium tuberculosis; experiment: Antimycobacterial activity against multidrug-resistant Mycobacterium tuberculosis 09710 after 7 days by serial double dilution technique; format: functional; conditions: Mycobacterium tuberculosis, 09710, 168 h
Procedure, shortened: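 MDR strain (resistant to RIF, INH, EMB, SM), clinical isolate, tested by rapid direct susceptibility test. Compounds two-fold diluted in 2× Advanced Middlebrook 7H9 broth, final 256 to 1 µg/ml, mixed 1:1 with suspension containing 4 × 10^-3 mg cells. Incubated sealed at 37 °C in wet box; read at 3 days, redetermined at 7 days by high-magnification visual system. MIC = complete growth inhibition.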

[2] = system: Mycobacterium tuberculosis; experiment: Ratio of compound MIC to ciprofloxacin MIC for multidrug-resistant Mycobacterium tuberculosis 09710; format: functional

Row | SMILES | MIC [1] [µM] | Ratio [2]
1 | COc1c(N2CCNCC2)c(F)cc2c(=O)c(C(=O)O)cn(C3CC3)c12 | 11.1 (≈ 4 µg/mL) | –
2 | COc1c(N2CCN(CN3C(=O)C(=O)c4ccccc43)CC2)c(F)cc2c(=O)c(C(=O)O)cn(C3CC3)c12 | 30.8 (≈ 16 µg/mL) | –
3 | COc1c(N2CCN(CN3C(=O)C(=O)c4cc(F)ccc43)CC2)c(F)cc2c(=O)c(C(=O)O)cn(C3CC3)c12 | 14.9 (≈ 8.01 µg/mL) | –
4 | COc1c(N2CCN(CN3C(=O)/C(=N\O)c4ccccc43)CC2)c(F)cc2c(=O)c(C(=O)O)cn(C3CC3)c12 | 29.9 (≈ 16 µg/mL) | –
5 | COc1c(N2CCN(CN3C(=O)/C(=N\O)c4cc(F)ccc43)CC2)c(F)cc2c(=O)c(C(=O)O)cn(C3CC3)c12 | 14.5 (≈ 8.01 µg/mL) | –
6 | CO/N=C1\C(=O)N(CN2CCN(c3c(F)cc4c(=O)c(C(=O)O)cn(C5CC5)c4c3OC)CC2)c2ccccc21 | 14.6 (≈ 8.01 µg/mL) | –
7 | CO/N=C1\C(=O)N(CN2CCN(c3c(F)cc4c(=O)c(C(=O)O)cn(C5CC5)c4c3OC)CC2)c2ccc(F)cc21 | 7.05 (≈ 4 µg/mL) | 3.5
8 | CCO/N=C1\C(=O)N(CN2CCN(c3c(F)cc4c(=O)c(C(=O)O)cn(C5CC5)c4c3OC)CC2)c2ccccc21 | 28.4 (≈ 16 µg/mL) | –
9 | COc1c(N2CCN(CN3C(=O)/C(=N\NC(N)=O)c4ccccc43)CC2)c(F)cc2c(=O)c(C(=O)O)cn(C3CC3)c12 | 6.93 (≈ 4 µg/mL) | 3.5
10 | COc1c(N2CCN(CN3C(=O)/C(=N\NC(N)=O)c4cc(F)ccc43)CC2)c(F)cc2c(=O)c(C(=O)O)cn(C3CC3)c12 | 6.72 (≈ 4 µg/mL) | 3.5
11 | COc1c(N2CCN(CN3C(=O)/C(=N\NC(N)=S)c4ccccc43)CC2)c(F)cc2c(=O)c(C(=O)O)cn(C3CC3)c12 | 6.75 (≈ 4.01 µg/mL) | 3.5
12 | O=C(O)c1cn(C2CC2)c2cc(N3CCNCC3)c(F)cc2c1=O [CIPROFLOXACIN] | 24.2 (≈ 8.01 µg/mL) | –
13 | NNC(=O)c1ccncc1 [ISONIAZID] | 467 (≈ 64 µg/mL) | –
14 | CO[C@H]1/C=C/O[C@@]2(C)Oc3c(C)c(O)c4c(O)c(c(/C=N/N5CCN(C)CC5)c(O)c4c3C2=O)NC(=O)/C(C)=C\C=C\[C@H](C)[C@H](O)[C@@H](C)[C@@H](O)[C@@H](C)[C@H](OC(C)=O)[C@@H]1C [RIFAMPIN] | > 311 | –
